The record followed here is ChEMBL document CHEMBL2407059, “Discovery and characterization of carbamothioylacrylamides as EP2 selective antagonists” (ACS Med Chem Lett, 2013).

≈ marks a conversion by molar mass, not a printed value. Calls of active or inactive are those of the source. The calls are words filed in the database; no cut-off is given here.

Data set [1] concerns C6. The data set is described as follows: Cytotoxicity against rat C6 cells after 48 hrs. The class given is cell-based. The settings on record: c6, 48 h. The method, boiled down: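 C6G cells are incubated with compound for 48 h, then cell viability is measured and CC50 derived.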
The target in data set [2] is T1, Prostaglandin D2 receptor (Homo sapiens) (UniProt Q13258).
T1 sequence (whole entry): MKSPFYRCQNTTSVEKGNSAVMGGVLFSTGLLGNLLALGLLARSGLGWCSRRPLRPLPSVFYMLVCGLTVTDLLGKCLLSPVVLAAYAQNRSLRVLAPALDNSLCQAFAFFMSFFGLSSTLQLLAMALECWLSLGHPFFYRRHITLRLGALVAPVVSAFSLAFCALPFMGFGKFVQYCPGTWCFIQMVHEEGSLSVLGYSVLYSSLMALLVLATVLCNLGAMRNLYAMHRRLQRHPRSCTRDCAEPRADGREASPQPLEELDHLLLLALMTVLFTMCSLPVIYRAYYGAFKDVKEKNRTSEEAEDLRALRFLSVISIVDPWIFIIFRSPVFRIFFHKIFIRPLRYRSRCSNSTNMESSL
The data set is described as follows: Antagonist activity at human DP1 receptor overexpressed in rat C6 cells assessed as inhibition of BW245C-induced cAMP accumulation incubated for 10 mins prior to BW245C addition measured after 40 mins by TR-FRET assay. The class given is functional, cell-based. On the technique in general: cAMP levels reflect the balance of adenylyl cyclase and phosphodiesterase activity.

The target of data set [3] is Prostaglandin E2 receptor EP4 subtype (Homo sapiens) (UniProt P35408). The data set is described as follows: Antagonist activity at human EP4 receptor overexpressed in rat C6 cells assessed as inhibition of PGE2-induced cAMP accumulation incubated for 10 mins prior to PGE2 addition measured after 40 mins by TR-FRET assay. The class given is functional, cell-based.
Sequence of Prostaglandin E2 receptor EP4 subtype (Homo sapiens) (P35408 whole entry): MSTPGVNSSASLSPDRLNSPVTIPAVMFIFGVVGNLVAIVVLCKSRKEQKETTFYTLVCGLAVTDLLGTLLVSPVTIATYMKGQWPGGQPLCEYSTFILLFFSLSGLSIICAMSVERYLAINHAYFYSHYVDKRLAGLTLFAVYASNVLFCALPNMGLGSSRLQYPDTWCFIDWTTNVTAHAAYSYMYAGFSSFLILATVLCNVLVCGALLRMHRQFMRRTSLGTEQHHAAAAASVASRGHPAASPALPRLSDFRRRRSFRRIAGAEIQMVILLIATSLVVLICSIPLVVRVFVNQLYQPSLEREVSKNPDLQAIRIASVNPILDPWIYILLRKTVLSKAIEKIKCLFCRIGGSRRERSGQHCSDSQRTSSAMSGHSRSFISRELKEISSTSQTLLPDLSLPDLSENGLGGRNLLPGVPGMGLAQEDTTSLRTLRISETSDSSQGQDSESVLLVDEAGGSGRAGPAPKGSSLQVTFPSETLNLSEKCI
Data set [4] is described as follows: Metabolic stability in human liver microsomes assessed as compound remaining at 1 to 10 uM after 60 mins. The class given is ADME, Microsome. The settings on record: read-out: Stability. Background: Liver microsomes are vesicles of endoplasmic reticulum, rich in cytochrome P450 enzymes.
Data set [5] in a line: Metabolic stability in mouse liver microsomes assessed as compound remaining at 1 to 10 uM after 60 mins. The note with it: read-out: Stability. The class given is ADME, Microsome.
Data set [6] deals with Prostacyclin receptor (Homo sapiens) (UniProt P43119). The data set is described as follows: Antagonist activity at human IP receptor overexpressed in rat C6 cells assessed as inhibition of iloprost-induced cAMP accumulation incubated for 10 mins prior to iloprost addition measured after 40 mins by TR-FRET assay. The class given is functional, cell-based.
Sequence of Prostacyclin receptor (Homo sapiens) (P43119 whole entry): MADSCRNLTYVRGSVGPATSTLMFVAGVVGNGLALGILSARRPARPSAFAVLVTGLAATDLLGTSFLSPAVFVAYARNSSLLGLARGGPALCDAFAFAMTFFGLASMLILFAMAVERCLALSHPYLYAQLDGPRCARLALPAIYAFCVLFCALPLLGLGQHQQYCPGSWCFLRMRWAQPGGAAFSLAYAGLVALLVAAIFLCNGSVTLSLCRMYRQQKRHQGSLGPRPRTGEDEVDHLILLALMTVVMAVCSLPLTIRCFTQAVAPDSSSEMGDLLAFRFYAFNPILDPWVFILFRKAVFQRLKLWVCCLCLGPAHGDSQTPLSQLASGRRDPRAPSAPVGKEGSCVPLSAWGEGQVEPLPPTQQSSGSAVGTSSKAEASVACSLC
For data set [7], the target named is T2, Prostaglandin E2 receptor EP2 subtype (Homo sapiens, UniProt P43116). The data set is described as follows: Competitive antagonist activity at human EP2 receptor overexpressed in rat C6 cells by Schild plot analysis. The class given is cell-based.
T2 sequence (P43116 whole entry): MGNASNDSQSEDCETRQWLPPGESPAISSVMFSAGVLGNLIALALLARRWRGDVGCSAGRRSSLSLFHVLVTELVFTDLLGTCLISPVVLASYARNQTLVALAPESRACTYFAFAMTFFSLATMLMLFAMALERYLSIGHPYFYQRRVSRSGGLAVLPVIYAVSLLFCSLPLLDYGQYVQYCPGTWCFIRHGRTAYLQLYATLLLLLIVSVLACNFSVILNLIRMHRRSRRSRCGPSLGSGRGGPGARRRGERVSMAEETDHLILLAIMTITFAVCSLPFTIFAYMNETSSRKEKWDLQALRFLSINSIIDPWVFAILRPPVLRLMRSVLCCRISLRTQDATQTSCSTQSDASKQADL
The target of data set [8] is Prostaglandin E2 receptor EP2 subtype (Mus musculus) (UniProt Q62053). The data set is described as follows: Inhibition of EP2 receptor-mediated mouse P388D1 macrophage activation assessed as inhibition of butaprost-induced IL-17 mRNA expression at 10 uM incubated for 1 hr prior to butaprost-challenge measured after 2 hrs by qRT-PCR analysis. The procedure, abridged:
(§1)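 P388D1 mouse macrophages pretreated 1 h with 10 μM antagonist or vehicle, then stimulated 2 h with EP2-selective agonist butaprost (10 μM). Inflammatory mediator mRNA quantified by qRT-PCR; n = 3–4, mean ± SEM, one-way ANOVA with post hoc Bonferroni test.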

Data set [9] has as its system Brain. The data set is described as follows: Drug uptake in C57BL/6 mouse brain at 10 mg/kg, ip after 1 hr. The class given is ADME, organism-based. The note with it: in vivo. The arrangement: dose 10 mg/kg, route intraperitoneal. The method, boiled down: (§2)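 Female C57BL/6 mice dosed 10 mg/kg by oral gavage or 5 mg/kg i.p. (10 mg/kg i.p. also examined for brain) in vehicle of 10% DMSO, 70% PEG400, 20% sterile water. Brain tissue collected at 1 and 2 h post-dose; brain-to-plasma ratio reported.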

The nature of data set [10]: Plasma concentration in C57BL/6 mouse at 10 mg/kg, po after 30 mins. The class given is ADME, organism-based. Further details: dose 10 mg/kg, route oral. The procedure, abridged:
(§3)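 Female C57BL/6 mice dosed 10 mg/kg by oral gavage or 5 mg/kg i.p. in 10% DMSO/70% PEG400/20% sterile water. Blood drawn at five time points from 0.5 to 8 h and processed to plasma. Compound concentration in plasma measured; n = 3 mice per time point, mean ± SEM.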

For data set [11], the system named is Brain. The data set is described as follows: Drug uptake in C57BL/6 mouse brain at 10 mg/kg, po after 1 to 2 hrs. The class given is ADME, organism-based. Further details: dose 10 mg/kg, route oral. The note with it: in vivo. The procedure, abridged:
as §2

For data set [12], the target named is Prostaglandin E2 receptor EP2 subtype (Mus musculus) (UniProt Q62053). The data set is described as follows: Inhibition of EP2 receptor-mediated mouse P388D1 macrophage activation assessed as inhibition of butaprost-induced IL-23 mRNA expression at 10 uM incubated for 1 hr prior to butaprost-challenge measured after 2 hrs by qRT-PCR analysis. The procedure, abridged: as §1
Sequence of Prostaglandin E2 receptor EP2 subtype (Mus musculus) (Q62053 whole entry): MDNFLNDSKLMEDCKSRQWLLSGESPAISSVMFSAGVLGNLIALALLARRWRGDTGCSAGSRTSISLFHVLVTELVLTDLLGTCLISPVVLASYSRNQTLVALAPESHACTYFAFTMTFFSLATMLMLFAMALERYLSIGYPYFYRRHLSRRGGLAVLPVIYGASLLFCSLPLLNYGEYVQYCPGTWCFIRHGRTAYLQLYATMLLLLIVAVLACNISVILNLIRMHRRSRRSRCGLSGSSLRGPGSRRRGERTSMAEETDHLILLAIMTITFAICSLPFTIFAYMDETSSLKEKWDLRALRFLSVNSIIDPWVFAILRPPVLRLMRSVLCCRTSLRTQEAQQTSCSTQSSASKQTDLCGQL
On the technique in general: Quantitative PCR measures a nucleic acid by following its amplification.

For data set [13], the system named is Nucleic Acid. The data set is described as follows: Ratio of drug level in brain to plasma in C57BL/6 mouse at 10 mg/kg, ip. The class given is ADME, organism-based. The arrangement: dose 10 mg/kg, route intraperitoneal. The procedure, abridged:
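Female C57BL/6 mice dosed 10 mg/kg i.p. Plasma prepared from blood, and brain tissue collected at 1 h. Brain-to-plasma concentration ratio calculated from the two levels.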

For data set [14], the target named is Prostaglandin E2 receptor EP2 subtype (Mus musculus) (UniProt Q62053). The data set is described as follows: Inhibition of EP2 receptor-mediated mouse P388D1 macrophage activation assessed as inhibition of butaprost-induced IL-1beta mRNA expression at 10 uM incubated for 1 hr prior to butaprost-challenge measured after 2 hrs by qRT-PCR analysis. The method, boiled down: as §1

The target is the same in data set [15]. The data set is described as follows: Inhibition of EP2 receptor-mediated mouse P388D1 macrophage activation assessed as inhibition of butaprost-induced TNF-alpha mRNA expression at 10 uM incubated for 1 hr prior to butaprost-challenge measured after 2 hrs by qRT-PCR analysis. The method, boiled down:
as §1

Data set [16] concerns Brain. The data set is described as follows: Drug uptake in C57BL/6 mouse brain at 5 mg/kg, ip after 1 to 2 hrs. The class given is ADME, organism-based. Further details: dose 5 mg/kg, route intraperitoneal. The note with it: in vivo. The procedure, abridged: as §2
The target in data set [17] is Prostaglandin E2 receptor EP2 subtype (Mus musculus) (UniProt Q62053). The data set is described as follows: Inhibition of EP2 receptor-mediated mouse P388D1 macrophage activation assessed as inhibition of butaprost-induced COX-2 mRNA expression at 10 uM incubated for 1 hr prior to butaprost-challenge measured after 2 hrs by qRT-PCR analysis. The method, boiled down: as §1

Data set [18] has as its target Prostaglandin E2 receptor EP4 subtype (Homo sapiens) (UniProt P35408). The data set is described as follows: Inhibition of human EP4 receptor overexpressed in rat C6G cells up to 40 uM by TR-FRET assay. The class given is cell-based.
Data set [19] can be described thus: Inhibition of Staphylococcus aureus NadD.
In data set [20] the target is Prostaglandin E2 receptor EP2 subtype (Mus musculus) (UniProt Q62053). The data set is described as follows: Inhibition of EP2 receptor-mediated mouse P388D1 macrophage activation assessed as inhibition of butaprost-induced IL-12 mRNA expression at 10 uM incubated for 1 hr prior to butaprost-challenge measured after 2 hrs by qRT-PCR analysis. The method, boiled down:
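P388D1 macrophage line pretreated 1 h with test agent at 10 μM or vehicle, then stimulated with the EP2-selective agonist butaprost (10 μM) for 2 h. Inflammatory mediator mRNA quantified by qRT-PCR. n = 3–4, mean ± SEM, one-way ANOVA with post hoc Bonferroni test.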

The nature of data set [21]: Aqueous solubility of the compound in PBS buffer at pH 7.0 by nephelometry. The class given is physicochemical.
The target in data set [22] is Beta-2 adrenergic receptor (Homo sapiens) (UniProt P07550). The data set is described as follows: Inhibition of beta2-adrenergic receptor (unknown origin) overexpressed in rat C6G cells up to 40 uM by TR-FRET assay. The class given is cell-based.
Sequence of Beta-2 adrenergic receptor (Homo sapiens) (P07550 whole entry, looked up): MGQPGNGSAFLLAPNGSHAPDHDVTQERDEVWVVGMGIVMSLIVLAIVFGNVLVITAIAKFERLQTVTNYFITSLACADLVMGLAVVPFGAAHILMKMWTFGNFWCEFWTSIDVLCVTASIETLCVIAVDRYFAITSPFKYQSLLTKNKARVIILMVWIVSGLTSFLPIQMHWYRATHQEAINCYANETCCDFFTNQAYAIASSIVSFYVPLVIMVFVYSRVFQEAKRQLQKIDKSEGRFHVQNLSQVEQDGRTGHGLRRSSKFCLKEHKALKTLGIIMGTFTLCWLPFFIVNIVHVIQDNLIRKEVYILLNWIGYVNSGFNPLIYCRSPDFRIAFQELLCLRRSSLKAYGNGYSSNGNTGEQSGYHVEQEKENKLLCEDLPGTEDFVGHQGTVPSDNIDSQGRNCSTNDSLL
For data set [23], the target named is Prostaglandin E2 receptor EP2 subtype (Mus musculus) (UniProt Q62053). The data set is described as follows: Inhibition of EP2 receptor-mediated mouse P388D1 macrophage activation assessed as inhibition of butaprost-induced IL-6 mRNA expression at 10 uM incubated for 1 hr prior to butaprost-challenge measured after 2 hrs by qRT-PCR analysis. The method, boiled down:
as §1

Data set [24] can be described thus: Plasma concentration in C57BL/6 mouse at 5 mg/kg, ip after 30 mins. The class given is ADME, organism-based. The arrangement: dose 5 mg/kg, route intraperitoneal. The procedure, abridged:
as §3

The target of data set [25] is T2, Prostaglandin E2 receptor EP2 subtype. The data set is described as follows: Antagonist activity at human EP2 receptor overexpressed in rat C6 cells assessed as inhibition of PGE2-induced cAMP accumulation incubated for 10 mins prior to PGE2 addition measured after 40 mins by TR-FRET assay. The class given is functional, cell-based.

As usually defined, the CC50 is the concentration that lowers cell viability or growth by half. Lower therefore signals greater toxicity to the cells. The term Kb denotes the affinity of an antagonist, worked out from how it opposes an agonist. With `COc1cc(NS(=O)(=O)c2ccc(NC(=S)NC(=O)/C=C/c3ccc(F)cc3)cc2)ncn1`, half-maximal cytotoxicity in data set [1] (CC50) was put at 378 µM. Moreover, the KB entry in [2] was “inactive”. For the same compound, the Kb in [3] turned out to be 18.2 µM. Further, the remaining at 1 h, up to 10 µM in data set [4] and in data set [5] was 40% throughout.
On to `COc1cc(NS(=O)(=O)c2ccc(NC(=S)NC(=O)c3cccs3)cc2)nc(OC)n1`, for which the CC50 in data set [1] worked out at 258 µM. Further, the Kb is 5.9 µM in data set [6] and 25.2 µM in data set [2].
For the compound `CCc1nnc(NS(=O)(=O)c2ccc(NC(=S)NC(=O)/C=C/c3cccs3)cc2)s1`, it took 330 µM to reach half-maximal cytotoxicity in data set [1] (CC50). In addition, the Kb in data set [6] is 2.26 µM.
In the case of `CCc1nnc(NS(=O)(=O)c2ccc(NC(=S)NC(=O)/C=C/c3ccc(OC)cc3)cc2)s1`, in data set [1], the CC50 is 365 µM. Moreover, the Kb is 0.36 µM in data set [6], 46.6 µM in data set [2], 13 µM in [3] and 0.0345 µM in data set [7].
Consider `COc1cc(NS(=O)(=O)c2ccc(NC(=S)NC(=O)c3sc4cc(F)ccc4c3Cl)cc2)nc(OC)n1`, for which the CC50 in data set [1] came to 96 µM. For the same compound, the Kb in data set [6] came out at 21 µM; in data set [2], 8.7 µM; in [3], 0.7 µM; in data set [7], 0.108 µM.
As to `CCc1nnc(NS(=O)(=O)c2ccc(NC(=S)NC(=O)/C=C/c3ccccc3)cc2)s1`, in data set [1], the CC50 is 370 µM. Besides, the Kb in data set [2] came to 9.8 µM.
`COc1ccc(NS(=O)(=O)c2ccc(NC(=S)NC(=O)/C=C/c3ccc(C)cc3)cc2)nn1`: the CC50 in data set [1] was found to be 150 µM. In addition, the Kb in data set [6] is 0.36 µM; in data set [3] it was 20.5 µM; in data set [7] it was 0.0133 µM. The KB entry in data set [2] was “inactive”.
Usually IC50 stands for the concentration that inhibits the measured activity by half. The term solubility (kinetic) denotes solubility judged after dilution from a stock solution rather than from solid. Consider `CCc1nnc(NS(=O)(=O)c2ccc(NC(=S)NC(=O)/C=C/c3ccc(F)cc3)cc2)s1`, for which the inhibition result in data set [8], in data set [12], in data set [14], in [15], in data set [17] and in [20] was “Active” throughout. Moreover, the inhibition entry in [23] was “Active”. The Drug uptake result in [9] is “Active”; in [11] it was “Not Active”; in data set [16], “Not Active”. The concentration at 0.5 h in data set [10] is 12 µM; in data set [24] it was 30 µM. In data set [1], this compound showed a CC50 of 326 µM. Besides, in data set [13], the BPR came out at 0.02. Besides, the inhibition result in data set [18] and in [22] was “inactive” in each case. Besides, the remaining at 1 h, up to 10 µM in [4] and in [5] was 40% in each case. The IC50 in [19] amounted to 4.5 µM; in data set [25] it was 1.6 µM. In [21], this compound came in with a solubility (kinetic) of 71 µg/mL (≈ 144 µM). For the same compound, the inhibition result in data set [25] was “Dose-dependent effect”.
`CCc1nnc(NS(=O)(=O)c2ccc(NC(=S)NC(=O)c3ccc(OC)cc3)cc2)s1` showed a CC50 in data set [1] of 186 µM. Moreover, the figures for the Kb in [6] and in data set [2] were 1.73 µM and 16.1 µM, respectively.
